{
  "source": "paper PMC4973383",
  "about": "(Acta Pharmacologica Sinica, 2016)",
  "key": {"HCT8 cells": {"tested_on": "HCT8 cells", "experiment": "In vitro cytotoxicity, MTT assay", "type": "cell-based, human", "conditions": "48 h, Dox-equivalent concentration", "method_in_brief": "(§1)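 HCT8 and HCT8/ADR cells were grown in RPMI-1640 with 10% FBS, streptomycin and penicillin at 37 °C under 5% CO₂. Cells were seeded at 5×10^3 per well and grown 24 h, then exposed to varying concentrations of test nanoparticles or free Dox for 48 h. MTT (5 mg/mL stock) was added for a further 4 h, then DMSO. Absorbance was read at 490 nm and viability calculated. Run in triplicate.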"}, "HCT8/ADR cells [1]": {"tested_on": "HCT8/ADR cells", "experiment": "Intranuclear distribution by confocal microscopy", "type": "cell-based, human", "conditions": "4 h incubation, DAPI counterstain", "method_in_brief": "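HCT8/ADR cells were seeded at 2×10^4 per well in RPMI-1640 with 10% FBS and grown 24 h. They were incubated 4 h with test nanoparticles or free Dox, washed twice in ice-cold PBS, and fixed in fresh 4% paraformaldehyde for 15 min at room temperature. Nuclei were counterstained with DAPI and imaged by confocal laser scanning microscopy for Dox fluorescence.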"}, "BALB/c-nu nude mice": {"tested_on": "BALB/c-nu nude mice", "experiment": "Preliminary treatment safety in tumor-bearing nude mice", "type": "in vivo", "method_in_brief": "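Female BALB/c-nu nude mice aged 3-4 weeks received 1×10^6 HCT8/ADR cells subcutaneously on the back. They were randomised into five groups of six: PBS, test nanoparticles or Dox given peritumorally, and test nanoparticles or Dox given intravenously. Dosing started at about 100 mm³ tumour volume, at 2 mg/kg Dox-equivalent every two days over 22 d. Body weight was monitored. At endpoint, organs were weighed, organ coefficient was taken as organ weight/body weight×100%, and histology was done.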"}, "HCT8/ADR cells [2]": {"tested_on": "HCT8/ADR cells", "experiment": "Effect of verapamil", "type": "cell-based, human", "conditions": "HCT8/ADR cells pretreated with verapamil 50 μmol/L for 2 h; drug incubation 1 h or 2 h; flow cytometry"}, "HCT8/ADR cells [3]": {"tested_on": "HCT8/ADR cells", "experiment": "In vitro cytotoxicity, MTT assay", "type": "cell-based, human", "conditions": "48 h, concentration up to 20 μg/mL", "method_in_brief": "as §1"}},
  "data": [
    {"smiles": "COc1cccc2c1C(=O)c1c(O)c3c(c(O)c1C2=O)C[C@@](O)(C(=O)CO)C[C@@H]3O[C@H]1C[C@H](N)[C@H](O)[C@H](C)O1", "note": "[Dox, Doxorubicin]", "values": [
      {"measurement": "IC50 (cell proliferation)", "setting": "HCT8 cells", "value": "approximately 1 μg/mL"},
      {"measurement": "Dox-related red fluorescence, intranuclear accumulation", "setting": "HCT8/ADR cells [1]", "value": "hardly observed"},
      {"measurement": "body weight change", "setting": "BALB/c-nu nude mice; Dox dose 2 mg/kg per two days over 22 d, nude mice bearing HCT8/ADR tumor", "value": "remarkable body weight loss"},
      {"measurement": "histological examination of major organs", "setting": "BALB/c-nu nude mice; at experimental endpoint, 22 d", "value": "degeneration and edema and focal cytolysis necrosis in the liver and spleen"},
      {"measurement": "organ coefficient of liver and spleen", "setting": "BALB/c-nu nude mice; iv, at experimental endpoint, 22 d", "value": "reduced markedly"},
      {"measurement": "change of uptake efficiency after verapamil", "setting": "HCT8/ADR cells [2]", "value": "clearly increased uptake efficiency"},
      {"measurement": "antitumor activity (cytotoxicity)", "setting": "HCT8/ADR cells [3]", "value": "ineffective"}
    ]}
  ]
}
